Data as given in ChEMBL document CHEMBL1121364, “Nucleoside conjugates as potential antitumor agents. 3. Synthesis and antitumor activity of 1-(beta-D-arabinofuranosyl)cytosine conjugates of corticosteroids” (1980).

Legend:
L1210 [1] = assay: Antitumor activity in mice with intraperitoneal implanted L1210 lymphoid leukemia at the dose 25 mg/kg/day x 5 was determined as weight change (g/mouse) on 8th day; format: functional
Outline: (§1)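 C3D2F1/J female mice (C3H/HeJ × DBA/2J), groups of six to eight, average 25 g, inoculated ip with 1 × 10^6 L1210 ascites cells taken from DBA/2Ha donor mice carrying 3-5 day tumors. Compound dissolved in 0.154 N NaOH, then neutralized with 0.154 N HCl to give 0.9% NaCl. Given ip daily for 5 consecutive days starting 24 h after implantation. Body weight change per mouse recorded on day 8.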

L1210 [2] = assay: Antitumor activity in the mice with intraperitoneal implanted L1210 lymphoid leukemia at the dose 25 mg/kg/day x 5 was determined as percentage increase in the life span as compared with control tumor bearers; format: functional; conditions: Mus musculus, L1210, ip
Outline: (§2)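 Female C3D2F1/J mice (C3H/HeJ × DBA/2J), groups of six to eight, average weight 25 g. Each mouse got 1 × 10^6 L1210 ascites cells ip, taken from DBA/2Ha donor mice bearing 3-5 day tumors. Compound was dissolved in 0.154 N NaOH and neutralized with 0.154 N HCl (final 0.9% NaCl). Dosed ip daily ×5, starting 24 h after implant. Recorded body weight change on day 8, survival range, median survival and 30-day survivors. ILS = (T/C − 1) × 100.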

L1210 [3] = assay: Antitumor activity in the mice with intraperitoneal implanted L1210 lymphoid leukemia at the dose of 75 mg/kg/day x 5 was determined as mean survival of treated group compared to untreated; 17.5/9.5; format: functional, Mus musculus
L1210 [4] = assay: Antitumor activity in the mice with intraperitoneal implanted L1210 lymphoid leukemia at the dose 50 mg/kg/day x 5 was determined as percentage increase in the life span as compared with control tumor bearers; format: functional; conditions: Mus musculus, L1210, ip
Outline: (§3)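 C3D2F1/J female mice (C3H/HeJ female × DBA/2J male), groups of six to eight, average weight 25 g. Inoculated ip with 1 × 10^6 L1210 ascites cells taken from DBA/2Ha donor mice bearing 3-5 day old tumors. Compounds were dissolved in 0.154 N NaOH, neutralized with 0.154 N HCl (final 0.9% NaCl), and given ip daily for 5 days from 24 h post-implant. Median survival T/C; ILS = (T/C − 1) × 100; 30-day survivors counted.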

L1210 [5] = assay: Antitumor activity in the mice with intraperitoneal implanted L1210 lymphoid leukemia at the dose of 100 mg/kg/day x 5 was determined as mean survival of treated group compared to untreated; 7/11; format: functional, Mus musculus; outline: as §3
L1210 [6] = assay: Antitumor activity in the mice with intraperitoneal implanted L1210 lymphoid leukemia at the dose 75 mg/kg/day x 5 was determined and number of animals survived on 30 th day were reported; 0/8; format: functional, Mus musculus; outline: as §3
L1210 [7] = assay: Antitumor activity in the mice with intraperitoneal implanted L1210 lymphoid leukemia at the dose 50 mg/kg/day x 5 was determined as Survival time in days; Range is 14-17 days; format: functional, Mus musculus; outline: as §2
L1210 [8] = assay: Antitumor activity in the mice with intraperitoneal implanted L1210 lymphoid leukemia at the dose 100 mg/kg/day x 5 was determined as percentage increase in the life span as compared with control tumor bearers; format: functional; conditions: Mus musculus, L1210, ip; outline: as §2
L1210 [9] = assay: Antitumor activity in the mice with intraperitoneal implanted L1210 lymphoid leukemia at the dose of 25 mg/kg/day x 5 was determined as mean survival of treated group compared to untreated; 14/8.5; format: functional, Mus musculus; outline: as §3
L1210 [10] = assay: Antitumor activity in the mice with intraperitoneal implanted L1210 lymphoid leukemia at the dose of 50 mg/kg/day x 5 was determined as mean survival of treated group compared to untreated; 16/9.5; format: functional, Mus musculus; outline: as §3
L1210 [11] = assay: Antitumor activity in the mice with intraperitoneal implanted L1210 lymphoid leukemia at the dose 75 mg/kg/day x 5 was determined as Survival time in days; Range is 14-18 days; format: functional, Mus musculus; outline: as §3
L1210 [12] = assay: Antitumor activity in the mice with intraperitoneal implanted L1210 lymphoid leukemia at the dose 100 mg/kg/day x 5 was determined and number of animals survived on 30 th day were reported; 0/6; format: functional, Mus musculus; outline: as §2
L1210 [13] = assay: Antitumor activity in mice with intraperitoneal implanted L1210 lymphoid leukemia at the dose 50 mg/kg/day x 5 was determined as weight change (g/mouse) on 8th day; format: functional; outline: as §1
L1210 [14] = assay: Antitumor activity in the mice with intraperitoneal implanted L1210 lymphoid leukemia at the dose 25 mg/kg/day x 5 was determined as Survival time in days; Range is 12-18 days; format: functional, Mus musculus; outline: as §2
L1210 [15] = assay: Antitumor activity in mice with intraperitoneal implanted L1210 lymphoid leukemia at the dose 75 mg/kg/day x 5 was determined as weight change (g/mouse) on 8th day; format: functional; outline: as §1
L1210 [16] = assay: Antitumor activity in the mice with intraperitoneal implanted L1210 lymphoid leukemia at the dose 100 mg/kg/day x 5 was determined as Survival time in days; Range is 7-8 days; format: functional, Mus musculus; outline: as §2
L1210 [17] = assay: Antitumor activity in the mice with intraperitoneal implanted L1210 lymphoid leukemia at the dose 50 mg/kg/day x 5 was determined and number of animals survived on 30 th day were reported; 0/8; format: functional, Mus musculus; outline: as §2
L1210 [18] = assay: Antitumor activity in the mice with intraperitoneal implanted L1210 lymphoid leukemia at the dose 25 mg/kg/day x 5 was determined and number of animals survived on 30 th day were reported; 0/8; format: functional, Mus musculus; outline: as §2
L1210 [19] = assay: Antitumor activity in the mice with intraperitoneal implanted L1210 lymphoid leukemia at the dose 75 mg/kg/day x 5 was determined as percentage increase in the life span as compared with control tumor bearers; format: functional; conditions: Mus musculus, L1210, ip; outline: as §3
L1210 [20] = assay: In Vitro evaluation for the antiproliferative activity by observing the growth inhibition of L1210 lymphoid leukemia cells in culture at 72 hour; format: functional, Mus musculus
Outline: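 Growth of L1210 lymphoid leukemia cells in culture measured by Trypan blue exclusion of viable cells after 72 h of drug exposure. ED50 is the concentration giving 50% growth inhibition. In some runs the compound was first preincubated in medium at 37 °C for 24 or 48 h before the assay.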

With `C[C@]12CCC(=O)C=C1CC[C@H]1[C@@H]3CC[C@](O)(C(=O)COP(=O)(O)OC[C@H]4O[C@@H](n5ccc(N)nc5=O)[C@@H](O)[C@@H]4O)[C@@]3(C)C[C@H](O)[C@@]12F` the Weight change (L1210 [1]) was -1.09 g mouse-1, the ILS at 25 mg/kg/day (L1210 [2]) was 65% and the Survival time (L1210 [3]) was 17.5 days. It also gave an ILS at 50 mg/kg/day (L1210 [4]) of 68%, a T/C (L1210 [5]) of 7 and a Survivors (L1210 [6]) of 0. For the same molecule, the Survival time (L1210 [7]) was 14 days, the ILS at 100 mg/kg/day (L1210 [8]) was -36% and the T/C (L1210 [9]) was 14. The T/C (L1210 [10]) was 16, the Survival time (L1210 [11]) was 14 days and the Survivors (L1210 [12]) was 0. The Weight change (L1210 [13]) was 0.39 g mouse-1, the Survival time (L1210 [14]) was 12 days and the Weight change (L1210 [15]) was 0.52 g mouse-1. The Survival time (L1210 [16]) was 7 days, the Survivors (L1210 [17]) was 0 and the Survivors (L1210 [18]) was 0. The ILS at 75 mg/kg/day (L1210 [19]) was 84% and the “ED 50” value (L1210 [20]) was 80 nM.
